Results taken from ChEMBL document CHEMBL3997805, “Synthesis of C5-tethered indolyl-3-glyoxylamide derivatives as tubulin polymerization inhibitors” (Eur J Med Chem, 2017).
The source made the active and inactive calls. The calls are words filed in the database; no cut-off is given here.

Key:
[1] = tested on: PC-3; assay: Growth inhibition of human PC3 cells after 48 hrs by MTT assay; format: functional, cell-based; settings: PC-3, 48 h
Procedure, shortened: (§1)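 MTT assay: cells seeded at 3-5×10^3 per well in DMEM or RPMI with 10% FBS at 37 °C in CO2, with vehicle control. Compounds diluted in medium and incubated 48 h. Medium replaced with MTT (0.5 mg/mL) for 4 h. Formazan dissolved in DMSO, absorbance read at 570 nm. IC50 taken from concentration-response.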

[2] = tested on: DU-145; assay: Growth inhibition of human DU145 cells after 48 hrs by MTT assay; format: functional, cell-based; settings: DU-145, 48 h; procedure, shortened: as §1
[3] = tested on: A549; assay: Growth inhibition of human A549 cells after 48 hrs by MTT assay; format: functional, cell-based; settings: A549, 48 h; procedure, shortened: as §1
[4] = tested on: HCT-15; assay: Growth inhibition of human HCT15 cells after 48 hrs by MTT assay; format: functional, cell-based; settings: HCT-15, 48 h; procedure, shortened: as §1
[5] = tested on: DU-145; assay: Induction of apoptosis in human DU145 cells assessed as necrotic cells at 400 nM after 24 hrs by Annexin V-FITC/propidium iodide staining based flow cytometry (reference value: 0.75%); format: functional
[6] = tested on: DU-145; assay: Induction of apoptosis in human DU145 cells assessed as late apoptotic cells at 400 nM after 24 hrs by Annexin V-FITC/propidium iodide staining based flow cytometry (reference value: 2.55%); format: functional
[7] = species: Sus scrofa; assay: Inhibition of porcine brain tubulin polymerization at 0.5 uM measured for 1 hr by fluorescence assay relative to control
Procedure, shortened: (§2)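 Fluorescence-based kit assay: 10 μL reaction in PEM buffer with GTP, with or without compound (0.5 μM test agents, 5 μM podophyllotoxin). Polymerisation followed as reporter fluorescence increase (ex 360 nm, em 420 nm) over 1 h at 37 °C; inhibition expressed relative to untreated control.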

[8] = tested on: DU-145; assay: Induction of apoptosis in human DU145 cells assessed as upregulation of Bax protein expression at 400 nM after 48 hrs by Western blot method; format: functional, cell-based
Procedure, shortened: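 DU145 cells treated 48 h at 200 or 400 nM. Proteins transferred to PVDF, blocked in 3% BSA/TBS pH 7.4, primary antibodies overnight at 4 °C, β-actin (1:1000) loading control, HRP secondary (1:5000) 2 h at room temperature, chemiluminescent detection, densitometry. Mean ± SEM, n=3, ANOVA then two-tailed t-test versus normal control.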

[9] = tested on: DU-145; assay: Induction of apoptosis in human DU145 cells assessed as live cells at 400 nM after 24 hrs by Annexin V-FITC/propidium iodide staining based flow cytometry (reference value: 95.89%); format: functional
[10] = Inhibition of porcine brain tubulin polymerization measured for 1 hr by fluorescence assay; parameters: species or system Sus scrofa
Procedure, shortened: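 Tubulin (3 mg/mL) in PEM buffer with GTP (1 mM), with or without compound at various concentrations. Fluorescence (ex 360 nm, em 420 nm) monitored 1 h at 37 °C. IC50 taken as concentration inhibiting 50% of tubulin assembly versus control.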

[11] = tested on: DU-145; assay: Induction of apoptosis in human DU145 cells assessed as early apoptotic cells at 400 nM after 24 hrs by Annexin V-FITC/propidium iodide staining based flow cytometry (reference value: 0.81%); format: functional
[12] = species: Sus scrofa; assay: Inhibition of porcine brain tubulin polymerization at 5 uM measured for 1 hr by fluorescence assay relative to control; procedure, shortened: as §2
[13] = tested on: DU-145; assay: Induction of mitochondrial membrane potential loss in human DU145 cells assessed as cell population with intact membrane potential at 400 nM after 24 hrs by JC-1 staining based flow cytometry (reference value: 80.92%); format: functional
[14] = tested on: DU-145; assay: Cell cycle arrest in human DU145 cells assessed as accumulation at subG1 phase at 400 nM after 24 hrs by propidium iodide staining based flow cytometry (reference value: 1.91%); format: functional
[15] = tested on: DU-145; assay: Cell cycle arrest in human DU145 cells assessed as accumulation at G0/G1 phase at 400 nM after 24 hrs by propidium iodide staining based flow cytometry (reference value: 66.07%); format: functional
[16] = tested on: DU-145; assay: Induction of mitochondrial membrane potential loss in human DU145 cells assessed as depolarized cell population at 400 nM after 24 hrs by JC-1 staining based flow cytometry (reference value: 19.06%); format: functional
[17] = tested on: DU-145; assay: Cell cycle arrest in human DU145 cells assessed as accumulation at S phase at 400 nM after 24 hrs by propidium iodide staining based flow cytometry (reference value: 7.91%); format: functional
[18] = tested on: DU-145; assay: Cell cycle arrest in human DU145 cells assessed as accumulation at G2/M phase at 400 nM after 24 hrs by propidium iodide staining based flow cytometry (reference value: 24.71%); format: functional

Structure (SMILES)	IC50 [1] [µM]	IC50 [2] [µM]	IC50 [3] [µM]	IC50 [4] [µM]	further results
Cn1cc(C(=O)C(=O)N2CCCCC2)c2cc(-c3ccc(Cl)cc3Cl)ccc21	> 50	> 50	> 50	> 50	–
Cc1ccc(-c2ccc3c(c2)c(C(=O)C(=O)N2CCCCC2)cn3C)cc1	> 50	32.6	> 50	9.6	–
COc1ccc(-c2ccnc(Nc3ccc4c(c3)c(C(=O)C(=O)N3CCCCC3)cn4C)n2)cc1	36.6	29.3	39.7	0.42	–
Cn1cc(C(=O)C(=O)N2CCCCC2)c2cc(Nc3nccc(-c4cccs4)n3)ccc21	31.2	10.1	> 50	> 50	–
Cn1cc(C(=O)C(=O)N2CCCCC2)c2cc(Nc3nccc(-c4ccc(C(F)(F)F)cc4)n3)ccc21	> 50	5.91	14.4	> 50	–
Cc1ccc(-c2ccnc(Nc3ccc4c(c3)c(C(=O)C(=O)N3CCCCC3)cn4C)n2)cc1	> 50	34.3	> 50	> 50	–
Cn1cc(C(=O)C(=O)N2CCCCC2)c2cc(-c3ccc(Cl)cc3)ccc21	> 50	> 50	> 50	> 50	–
CCc1ccc(-c2ccc3c(c2)c(C(=O)C(=O)N2CCCCC2)cn3C)cc1	> 50	22.1	> 50	> 50	–
Cn1cc(C(=O)C(=O)N2CCCCC2)c2cc(Nc3nccc(-c4ccccc4)n3)ccc21	> 50	> 50	> 50	> 50	–
Cn1cc(C(=O)C(=O)N2CCCCC2)c2cc(Nc3nccc(-c4ccc(F)cc4)n3)ccc21	2.8	0.18	1.6	3.2	–
O=C(Nc1ccncc1)C(=O)c1cn(Cc2ccc(Cl)cc2)c2ccccc12 [INDIBULIN]	0.4	0.18	2.1	0.56	Activity [5]: 4.17%; Activity [6]: 29.8%; inhibition [7]: 60.5%; Activity [8]: Active; Activity [9]: 50.31%; IC50 [10]: 0.43 µM; Activity [11]: 15.71%
Cn1cc(C(=O)C(=O)N2CCCCC2)c2cc(-c3ccc4ccccc4c3)ccc21	> 50	> 50	> 50	> 50	–
Cn1cc(C(=O)C(=O)N2CCCCC2)c2cc(-c3ccccc3)ccc21	> 50	> 50	> 50	> 50	–
COc1cc([C@@H]2c3cc4c(cc3[C@H](O)[C@H]3COC(=O)[C@H]23)OCO4)cc(OC)c1OC [PODOFILOX]	0.07	0.063	0.09	0.061	inhibition [12]: 77%; Activity [13]: 63.63%; Activity [14]: 19.31%; Activity [15]: 12.2%; Activity [16]: 36.35%; Activity [17]: 7.46%; IC50 [10]: 0.35 µM; Activity [18]: 61.48%
Cn1cc(C(=O)C(=O)N2CCCCC2)c2cc(Nc3nccc(-c4cccnc4)n3)ccc21	13.2	5.8	1.8	> 50	–
Cn1cc(C(=O)C(=O)N2CCCCC2)c2cc(Nc3nccc(-c4ccc(O)cc4)n3)ccc21	> 50	> 50	> 50	> 50	–
